In the library only some 1% were active in any assay of this set; here they are far more common.
DNA FID counter – compounds displacing fluorescent DNA intercalator, primary screen, artefact control for HCV NS3 helicase inhibitor project, biochemical, FID fluorescence; 290,000 tested, 0.17% active; DNA fluorescent intercalator displacement; AID 1845, 2009; inhibition, % at 7.9 µM; in the data active = inhibition above about 37%;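 note: higher means more ethidium bromide displaced from hairpin DNA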
IMP-1 inh-1 – IMP-1 metallo-beta-lactamase inhibitors, primary screen, biochemical, epi-absorbance readout, Pseudomonas aeruginosa enzyme; metallo-beta-lactamase IMP-1 (Pseudomonas aeruginosa); purified IMP-1, nitrocefin hydrolysis, epi-absorbance fluorescence; inhibition, % at 5.6 µM; 290,000 tested, 0.45% active;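 active = inhibition above the mean plus 3 SD of all compounds in the same screening run, cut at about 4.5% in these data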
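System: Purified recombinant IMP-1 metallo-beta-lactamase enzyme | Measured by: Fluorescence quenching readout, ex 480/em 530 nm | Replication: Singlicate | Incubation: 15 min preincubation plus 25 min reaction at 25 °C | Evaluation: Percent inhibition from optical density relative to buffer-blank wells | Benchmarks: DMSO with and without IMP-1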
VIM-2 inhibitor – VIM-2 metallo-beta-lactamase inhibitors, primary screen, biochemical, epi-absorbance readout, Pseudomonas aeruginosa enzyme | purified VIM-2, nitrocefin hydrolysis, epi-absorbance fluorescence | inhibition, % at 5.6 µM | 290,000 tested, 0.89% active | AID 1527, 2009;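 active = inhibition above the mean of all tested compounds plus 3 SD, cutoff set per screening run, cut at about 7.5% in these data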;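 note: red hydrolysis product quenches plate fluorescence so inhibitors raise well fluorescence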
RAD54 inh – inhibitors of human RAD54 branch migration, primary screen, biochemical, fluorescence, single point. 360,000 tested, 0.14% active. RAD54 Holliday junction branch migration, FAM/BHQ fluorescence. AID 602329, 2012. inhibition, % at 10.4 µM;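 active = mean normalized replicate activity at least 40 and at least half of replicates scoring 40 or more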;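 note: inhibitors cause a drop in the FAM fluorescence signal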
Target sequence (Q92698 whole entry, looked up): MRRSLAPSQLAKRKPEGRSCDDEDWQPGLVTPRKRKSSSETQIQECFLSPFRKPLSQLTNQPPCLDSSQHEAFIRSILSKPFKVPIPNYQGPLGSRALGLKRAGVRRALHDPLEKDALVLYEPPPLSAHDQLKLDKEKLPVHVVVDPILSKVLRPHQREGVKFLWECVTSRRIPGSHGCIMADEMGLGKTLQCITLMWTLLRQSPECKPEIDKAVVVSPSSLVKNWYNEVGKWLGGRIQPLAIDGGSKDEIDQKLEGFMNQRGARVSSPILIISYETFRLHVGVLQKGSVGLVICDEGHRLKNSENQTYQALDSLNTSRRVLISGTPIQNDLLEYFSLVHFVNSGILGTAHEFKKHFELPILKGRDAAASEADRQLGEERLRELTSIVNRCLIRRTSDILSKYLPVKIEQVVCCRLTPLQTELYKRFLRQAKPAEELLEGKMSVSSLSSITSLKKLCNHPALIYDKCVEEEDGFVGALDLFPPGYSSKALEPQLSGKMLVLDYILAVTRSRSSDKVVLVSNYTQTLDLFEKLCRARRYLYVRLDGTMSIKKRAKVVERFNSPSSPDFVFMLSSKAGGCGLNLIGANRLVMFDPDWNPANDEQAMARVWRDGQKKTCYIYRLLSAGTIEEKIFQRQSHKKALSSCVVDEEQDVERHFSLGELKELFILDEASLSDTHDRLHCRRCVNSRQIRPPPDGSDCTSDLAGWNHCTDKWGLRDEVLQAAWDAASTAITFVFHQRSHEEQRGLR
PvdQ inh – P. aeruginosa PvdQ acylase inhibitors, primary screen, biochemical, fluorescence, plate reader and imaging, single point; PvdQ acylase [Pseudomonas aeruginosa LESB58]; purified PvdQ acylase; inhibition, % at 10 µM; 340,000 tested, 0.063% active; in the data active = inhibition above about 30%, passing the limit was not always enough
IMP-1 inh-2 – IMP-1 metallo-beta-lactamase inhibitors, confirmation, selectivity assay for selective VIM-2 inhibitor project, biochemical, epi-absorbance readout, triplicate. shares compounds with VIM-2 inhibitor. purified IMP-1, nitrocefin hydrolysis, epi-absorbance fluorescence. inhibition, % at 5.6 µM. 1,300 tested, under 10 active. AID 1856, 2009; call rule not given here
VIM-2 FRET inh – VIM-2 inhibitors in FRET format, confirmation, artefact control for selective VIM-2 inhibitor project, biochemical, epi-absorbance artifact exclusion | shares compounds with VIM-2 inhibitor | purified VIM-2, CCF2 FRET substrate hydrolysis | inhibition, % at 5.6 µM | 1,300 tested, 23% active | AID 1857, 2009;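 active = inhibition above the mean of all tested compounds plus 3 SD, cut at about 19% in these data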
TEM-1 inh – TEM-1 serine beta-lactamase inhibitors, counter-screen for VIM-2 inhibitor project, biochemical, epi-absorbance, HTS | 1,300 tested, 3% active | Purified TEM-1, nitrocefin hydrolysis, epi-absorbance fluorescence | inhibition, % at 5.6 µM | shares compounds with VIM-2 inhibitor;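 active = inhibition above that campaign's mean inhibition plus 3 SD, cut at about 0.46% in these data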
VIM-2 confirm 2 – VIM-2 metallo-beta-lactamase inhibitors, confirmation, biochemical, epi-absorbance, hits shared with IMP-1 screen | shares compounds with VIM-2 inhibitor | purified VIM-2, nitrocefin hydrolysis | inhibition, % at 5.6 µM | 1,300 tested, 96% active | AID 2187, 2009;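 active = inhibition of the VIM-2 beta-lactamase enzyme above about 11% from the earlier first-round screen, limit read from the data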
Hits are given with their value; - = inactive; . = not tested or not shown.

SMILES	DNA FID counter	IMP-1 inh-1	VIM-2 inhibitor	RAD54 inh	PvdQ inh	IMP-1 inh-2	VIM-2 FRET inh	TEM-1 inh	VIM-2 confirm 2
C[C@@H]1CCCCO[C@H](CN(C)C(=O)c2ccncc2)[C@H](C)CN([C@H](C)CO)C(=O)c2cc(N(C)C)ccc2O1	.	.	.	-	.	.	.	.	.
CN(C)CC(=O)Nc1ccc2c(c1)[C@@H]1C[C@@H](CC(=O)NCc3ccccc3F)O[C@H](CO)[C@@H]1O2	.	.	.	-	.	.	.	.	.
Cc1ccc(S(=O)(=O)N2CCCOC2CNC(=O)C(=O)NCCCn2ccnc2)cc1 (stereo not given)	-	-	-	.	-	.	.	.	.
O=C(C[C@H]1CC[C@@H]2[C@H](COC[C@@H](O)CN2Cc2ccc(Oc3ccccc3)cc2)O1)N1CCCCC1	.	.	.	-	.	.	.	.	.
O=C(O)c1ccccc1Nc1ccc([N+](=O)[O-])c2nonc12	-	-	22	-	-	-	51	-	27
CN(Cc1ccccc1)CC(O)COc1ccc(CNCc2nccn2C)cc1 (stereo not given)	-	-	12	.	-	-	-	-	14
Cc1[nH]n(-c2ccccc2)c(=O)c1N=Nc1ccc(C(=O)O)cc1	-	-	-	-	-	.	.	.	.
COCC(C)NC(=O)c1cc2cccc([N+](=O)[O-])c2[nH]1 (stereo not given)	-	-	21	.	-	-	39	-	23
O=C(N[C@@H]1C=C[C@@H](CC(=O)N2CCCCC2)O[C@@H]1CO)c1cccc(F)c1	.	.	.	-	.	.	.	.	.
COc1ccc2c(C)cc3n[nH]c(=S)n3c2c1	-	-	13	.	-	-	21	-	19
C[C@H]1CN([C@@H](C)CO)C(=O)c2cccc(NS(=O)(=O)c3cn(C)cn3)c2O[C@H]1CN(C)S(=O)(=O)c1ccc(Cl)cc1	.	.	.	-	.	.	.	.	.
CC(=O)N1CCN(c2ccc(Nc3ncnc4c3oc3ccccc34)cc2)CC1	-	-	69	-	-	-	-	-	82
CCn1c(SCC(N)=O)nnc1-c1cc2c(C)nn(-c3ccccc3)c2s1	-	-	14.8	-	-	-	-	-	27.4
COc1ccc(NC(=O)CCN2C(=O)c3ccccc3S2(=O)=O)c(OC)c1	-	-	-	.	-	.	.	.	.
C[C@@H]1CN([C@@H](C)CO)C(=O)c2cc(NC(=O)Nc3cccc4ccccc34)ccc2O[C@@H]1CN(C)S(C)(=O)=O	.	.	.	-	.	.	.	.	.
CCn1ccnc1CNCc1ccc(OCC(O)CN(C)Cc2ccccc2)cc1 (stereo not given)	-	-	-	.	-	.	.	.	.
CSc1sc(C(=O)O)c2c1C(=O)CC(C)(C)C2	.	.	.	-	-	.	.	.	.
COc1ccc(CN2[C@@H]3CN(C(=O)CC(F)(F)F)c4ccccc4[C@@H]3[C@@H]2CO)cc1	.	.	.	-	.	.	.	.	.
CN1CCN(C(=O)CCCN2C(=O)/C(=C/c3ccc(Cl)cc3)SC2=S)CC1	.	.	.	-	-	.	.	.	.
CS(=O)(=O)Nc1ccc2c(c1)[C@H]1C[C@@H](CC(=O)NC3CCCCC3)O[C@H](CO)[C@H]1O2	.	.	.	-	.	.	.	.	.
O=C(c1ccc(N2CCNCC2)cc1)c1cccnc1	-	-	16	-	-	-	-	-	43
CCc1nc(NCCCn2ccnc2)c2oc3ccccc3c2n1	-	-	67	-	-	-	-	-	79
CN1CCN(c2ccccc2NC(=O)c2sc3ccccc3c2Cl)CC1	-	-	16	.	-	-	-	-	39
CC(C)c1cn(CC[C@@H]2CC[C@H](NC(=O)C3CC3)[C@H](CO)O2)nn1	.	.	.	-	.	.	.	.	.
CO[C@H]1CN(C)C(=O)c2cc(NC(=O)c3cc(C)on3)ccc2OC[C@@H](C)N(C)C[C@@H]1C	.	.	.	-	.	.	.	.	.
SMILES	DNA FID counter	IMP-1 inh-1	VIM-2 inhibitor	RAD54 inh	PvdQ inh	IMP-1 inh-2	VIM-2 FRET inh	TEM-1 inh	VIM-2 confirm 2
COc1cccc(-c2coc3c(C)c4oc(=O)c(CC(=O)O)c(C)c4cc23)c1	-	-	16	-	-	-	-	-	30
Cc1cccn2c(=O)c3cc(C(=O)NC4CCCC4)sc3nc12	-	-	17	-	-	-	-	-	15
C[C@@H]1CCCCO[C@@H](CN(C)Cc2ccccc2)[C@H](C)CN([C@@H](C)CO)C(=O)c2cc(NS(=O)(=O)c3ccccc3)ccc2O1	.	.	.	-	.	.	.	.	.
COc1ccc(S(=O)(=O)N(C)C[C@@H]2Oc3c(NC(=O)c4ccc(-c5nccs5)cc4)cccc3C(=O)N([C@H](C)CO)C[C@@H]2C)cc1	.	.	.	-	.	.	.	.	.
CCC(=O)N1[C@H](CO)[C@H]2c3ccccc3N(C(=O)Nc3ccccc3Cl)C[C@H]21	.	.	.	-	.	.	.	.	.
C[C@@H]1CN([C@H](C)CO)C(=O)Cc2cc(NC(=O)CCN3CCOCC3)ccc2O[C@@H]1CN(C)Cc1ccncc1	.	.	.	-	.	.	.	.	.
CN1C(=O)C2(N=c3ccccc3=N2)c2ccccc21	-	-	19	.	-	-	-	-	34
Cc1nnc2c(SC(C)C)nc3ccccc3n12	-	-	13.5	-	-	-	-	-	22.3
C[C@@H]1CN([C@H](C)CO)C(=O)c2cc(NC(=O)c3ccccc3)ccc2O[C@@H](C)CCCCO[C@H]1CN(C)C(=O)Nc1ccccc1	.	.	.	-	.	.	.	.	.
CN1CCN(c2ccc(NC(=O)c3ccc(-c4ccc(Br)cc4)o3)cc2)CC1	43	-	24	.	-	-	-	-	34
Cc1ccsc1-c1n[nH]c(=S)n1CC(C)C	-	-	18	-	-	-	40	-	28
Cc1ccccc1C(=O)NC(=S)Nc1ccccc1N1CCCC1	-	-	15	.	-	-	-	-	-
O=C(COc1ccccc1Cl)NC(=S)Nc1ccccc1N1CCCC1	-	-	18	-	-	-	20	-	-
CN(C)CC(=O)Nc1ccc2c(c1)[C@@H]1C[C@@H](CC(=O)NC3CCCCC3)O[C@H](CO)[C@@H]1O2	.	.	.	-	.	.	.	.	.
CC(C)NC(=O)Nc1ccc2c(c1)C(=O)N([C@@H](C)CO)C[C@H](C)[C@@H](CN(C)C(=O)NC(C)C)OCCCC[C@H](C)O2	.	.	.	-	.	.	.	.	.
CCOc1ccccc1C(=O)NC(C)c1ccc(-n2ccnc2)cc1 (stereo not given)	-	-	26	-	-	-	-	-	34

Screening data: PubChem BioAssay, several laboratories
